Series [1] can be described thus: Biodistribution in the BxPC-3 xenograft model. Type of series: in vivo, mice. The settings on record: male, athymic nude (nu/nu), mouse, BxPC-3 tumor, iv, total radioactivity. The gist of the method: (§1)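 Male athymic nude mice (nu/nu) received 1.5 × 10^6 BxPC-3 cells s.c. in the left shoulder region, in 1:1 serum-free DMEM/MatriGel. Studies began at a tumor diameter of ∼0.5 cm. Radiotracers (∼15 to 30 μCi) were given in saline/PBS, n = 3 per time point. Tumor and tissue radioactivity was expressed as decay-corrected %ID/g, mean ± SD. Significance was tested by two-tailed Student's t-test.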

Series [2] relates to BxPC-3 xenograft. Nature of the series: Biodistribution in the BxPC-3 xenograft model. Type of series: in vivo, mice. The essentials:
as §1

Series [3] relates to BxPC-3 tumor. Briefly: MicroPET imaging of the BxPC-3 xenograft model. Type of series: in vivo, mice. The settings on record: for SUVmax in BxPC-3 tumor: mean ± SD, n = 3 animals.
The test system of series [4] is DX3puroβ6 (αvβ6-positive) and DX3puro (αvβ6-negative) xenografts. Nature of the series: Biodistribution in the DX3puro/DX3puroβ6 xenograft model. Type of series: in vivo, mice. The essentials:
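Each male athymic nude mouse (nu/nu) carried both xenografts: 3 × 10^6 DX3puroβ6 (αvβ6-transduced) and 3 × 10^6 DX3puro (control) melanoma cells in serum-free DMEM, injected s.c. on opposite shoulder flanks. Studies began at a tumor diameter of ∼0.5 cm. Radiotracers (∼15 to 30 μCi) were given in saline/PBS, n = 3 per time point. Uptake was expressed as decay-corrected %ID/g, mean ± SD.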

Series [5] deals with DX3puroβ6 cell line. Nature of the series: Radiotracer cell binding and internalization, DX3puroβ6 cells. It counts as cell-based, human. The settings on record: DX3puroβ6, 1 hour, acidic wash buffer pH 2.5, 4°C. The essentials:
(§2)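 3.75 × 10^6 cells were incubated with 0.2 μCi radiotracer in serum-free medium, pH 7.2, over a time course or for 1 h, n = 4 per cell line per time point. Bound fraction was γ-counted as cell pellet vs supernatant. Acid wash (0.2 mol/L sodium acetate, 0.5 mol/L NaCl, pH 2.5, 4°C) then released surface activity; internalized fraction was pellet vs released activity.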

Series [6] relates to BxPC-3 cell line. Briefly: Radiotracer cell binding and internalization, BxPC-3 cells. It counts as cell-based, human. Conditions: BxPC-3, 1 hour, acidic wash buffer pH 2.5, 4°C. The gist of the method: as §2
Series [7] has as its system DX3puroβ6 (αvβ6-positive) and DX3puro (αvβ6-negative) xenografts. The settings on record: previously seen, cited from earlier work.

The structures appear in SMILES notation. Read-outs that look alike come from different tables or passages of the source.

Regarding `CC(C)C[C@H](NC(=O)[C@H](CC(=O)O)NC(=O)CNC(=O)[C@H](CCCNC(=N)N)NC(=O)[C@H](CC(C)C)NC(=O)[C@H](CC(N)=O)NC(=O)[C@@H]1CCCN1C(=O)[C@@H](NC(=O)[C@H](C)NC(=O)[C@H](CC(N)=O)NC(=O)CCOCCOCCOCCOCCOCCOCCOCCOCCOCCOCCOCCOCCOCCOCCOCCOCCOCCOCCOCCOCCOCCOCCOCCOCCOCCOCCOCCOCCNC(=O)CCOCCOCCOCCOCCOCCOCCOCCOCCOCCOCCOCCOCCOCCOCCOCCOCCOCCOCCOCCOCCOCCOCCOCCOCCOCCOCCOCCOCCNC(=O)c1ccc(F)cc1)C(C)C)C(=O)N[C@@H](CCC(N)=O)C(=O)N[C@H](C(=O)N[C@@H](CC(C)C)C(=O)N[C@@H](C)C(=O)N[C@@H](CCC(N)=O)C(=O)N[C@@H](CCCCN)C(=O)N[C@H](C(=O)N[C@@H](C)C(=O)N[C@@H](CCCNC(=N)N)C(=O)N[C@H](C(N)=O)[C@@H](C)O)C(C)C)C(C)C` [[^18F]FBA-(PEG28)2-A20FMDV2], in series [1], the tissue uptake at 1 h was determined as 1.57 ± 0.25 %ID/g and the tissue uptake at 4 h was determined as 2.08 ± 0.37 %ID/g. Besides, in series [2] (1 h), the BxPC-3/blood ratio was 9.0 :1, the BxPC-3/muscle ratio is 4.1 :1 and the BxPC-3/pancreas ratio is listed as 5.6 :1. For the same molecule, in series [2] (4 h), the BxPC-3/blood ratio was 150 :1, the BxPC-3/muscle ratio is given as 4.4 :1 and the BxPC-3/pancreas ratio was 4.4 :1. Moreover, the “SUVmax in BxPC-3 tumor” value in series [3] (15min) turned out to be 0.99 ± 0.18. In series [3] (1 h p.i.), the “SUVmax in BxPC-3 tumor” value stood at 0.79 ± 0.24. In addition, the “SUVmax in BxPC-3 tumor” value in series [3] (4 h) came out at 0.59 ± 0.20. Also, the “maximal αvβ6-positive/-negative xenograft uptake ratio” value in series [4] is listed as 9.2 :1.
In the case of `CC(C)C[C@H](NC(=O)[C@H](CC(=O)O)NC(=O)CNC(=O)[C@H](CCCNC(=N)N)NC(=O)[C@H](CC(C)C)NC(=O)[C@H](CC(N)=O)NC(=O)[C@@H]1CCCN1C(=O)[C@@H](NC(=O)[C@H](C)NC(=O)[C@H](CC(N)=O)NC(=O)c1ccc(F)cc1)C(C)C)C(=O)N[C@@H](CCC(N)=O)C(=O)N[C@H](C(=O)N[C@@H](CC(C)C)C(=O)N[C@@H](C)C(=O)N[C@@H](CCC(N)=O)C(=O)N[C@@H](CCCCN)C(=O)N[C@H](C(=O)N[C@@H](C)C(=O)N[C@@H](CCCNC(=N)N)C(=O)N[C@H](C(N)=O)[C@@H](C)O)C(C)C)C(C)C` [[^18F]FBA-A20FMDV2, 4-[^18F]fluorobenzoyl A20FMDV2], the tissue uptake at 1 h in series [1] turned out to be 0.69 ± 0.19 %ID/g. In series [1], the tissue uptake at 4 h was determined as 0.12 ± 0.03 %ID/g. For the same molecule, the BxPC-3/blood ratio is 3.3 :1 in series [2] (1 h) and 7.0 :1 in series [2] (4 h). The BxPC-3/muscle ratio was 1.3 :1 in series [2] (1 h) and 2.5 :1 in series [2] (4 h). Also, in series [2] (4 h), the BxPC-3/pancreas ratio is on record as 9.5 :1. Further, the “SUVmax in BxPC-3 tumor” value was 0.50 ± 0.22 in series [3] (15min), 0.22 ± 0.11 in series [3] (1 h p.i.) and less than 0.05 in series [3] (4 h). Further, the “fraction of bound radioactivity internalized” value in series [5] and in series [6] was “less than half” throughout. Besides, the “uptake in αvβ6-positive DX3puroβ6 tumor” value was 0.66 ± 0.09 % ID/g in series [7] (1 h p.i.) and 0.06 ± 0.00 % ID/g in series [7] (4 h p.i.).
Regarding `O=C[C@H]([18F])[C@@H](O)[C@H](O)[C@H](O)CO` [[^18F]FDG, 2-[^18F]fluoro-2-deoxy-D-glucose, reference compound], the “SUVmax in BxPC-3 tumor” value in series [3] (1 h p.i.) was found to be 0.62 ± 0.13. Besides, in series [3] (BxPC-3 xenograft bearing mice), the “detection of BxPC-3 tumors by PET” value was “failed in all animals to detect the BxPC-3 tumors”.
